# Measured values taken from PMC2233745 (The Journal of General Physiology, 2001).
# Tests used:
# CNG channel = CNG channel activity in excised patches with PDE inhibitor; assay type: biochemical, rat; conditions: 100 μM IBMX, data not shown
# In short: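 Patch clamp on rat olfactory CNG channels expressed from an adenovirus vector. Gigaohm seals were formed, then patches were excised by shearing the cell off the pipette with a liquid jet. Currents were elicited by 250-ms pulses to +50 and −50 mV from a 0 mV holding potential and sampled at five times the filter setting.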
# [1] = tested on: PDE activity in HEK-293 cells; experiment: Effects of PDE inhibitors on forskolin-induced Ca2+ influx in HEK-293 cells; assay type: cell-based, human; conditions: C460W/E583M channels, 1 μM forskolin, IBMX 10 or 100 μM, RO-20-1724 10 μM
# HEK-293 cells = experiment: Equilibration of PDE inhibitors across the plasma membrane; assay type: cell-based, human; conditions: data not shown
# [2] = tested on: PDE activity in GH4C1 cells; experiment: Effect of PDE inhibitors on forskolin-induced Ca2+ influx in GH4C1 cells; assay type: cell-based, rat; conditions: Δ61–90/C460W/E583M channels, 10 μM forskolin, 1 μM nimodipine
# high Km PDE = high Km PDE in GH3 and GH4C1 cells; ref Gautvik et al. 1982; cited from earlier work
Structure (SMILES),effect on CNG channel activity in excised patches (CNG channel),effect on forskolin-induced Ca2+ influx [1],time to complete equilibration across the plasma membrane (HEK-293 cells),effect on PDE activity / forskolin-induced Ca2+ influx [2],Km (high Km PDE)
"CC(C)Cn1c(=O)n(C)c(=O)c2[nH]cnc21 [IBMX, 3-isobutyl-1-methylxanthine]",did not alter CNG channel activity,significant forskolin-induced Ca^2+ influx was observed,< 180 s,significantly inhibited PDE activity,
Nc1ncnc2c1ncn2[C@@H]1O[C@@H]2COP(=O)(O)O[C@H]2[C@H]1O [cAMP],,,,,28.6 µM
